# From ChEMBL document CHEMBL2346506, “Cytotoxicity and modulation of cancer-related signaling by (Z)- and (E)-3,4,3',5'-tetramethoxystilbene isolated from Eugenia rigida” (J Nat Prod, 2013)
# pIC50: −log10 of the molar value. Active and inactive are the calls of the source. The calls are words filed in the database; no cut-off is given here.
# Columns and labels:
# [1] = molecular target: T1, Nitric oxide synthase, inducible (Mus musculus, UniProt P29477); test: Inhibition of iNOS in LPS-induced mouse RAW264.7 cells assessed as inhibition of […] at measured after 24 hrs; type: cell-based
# T1 sequence (P29477 whole entry): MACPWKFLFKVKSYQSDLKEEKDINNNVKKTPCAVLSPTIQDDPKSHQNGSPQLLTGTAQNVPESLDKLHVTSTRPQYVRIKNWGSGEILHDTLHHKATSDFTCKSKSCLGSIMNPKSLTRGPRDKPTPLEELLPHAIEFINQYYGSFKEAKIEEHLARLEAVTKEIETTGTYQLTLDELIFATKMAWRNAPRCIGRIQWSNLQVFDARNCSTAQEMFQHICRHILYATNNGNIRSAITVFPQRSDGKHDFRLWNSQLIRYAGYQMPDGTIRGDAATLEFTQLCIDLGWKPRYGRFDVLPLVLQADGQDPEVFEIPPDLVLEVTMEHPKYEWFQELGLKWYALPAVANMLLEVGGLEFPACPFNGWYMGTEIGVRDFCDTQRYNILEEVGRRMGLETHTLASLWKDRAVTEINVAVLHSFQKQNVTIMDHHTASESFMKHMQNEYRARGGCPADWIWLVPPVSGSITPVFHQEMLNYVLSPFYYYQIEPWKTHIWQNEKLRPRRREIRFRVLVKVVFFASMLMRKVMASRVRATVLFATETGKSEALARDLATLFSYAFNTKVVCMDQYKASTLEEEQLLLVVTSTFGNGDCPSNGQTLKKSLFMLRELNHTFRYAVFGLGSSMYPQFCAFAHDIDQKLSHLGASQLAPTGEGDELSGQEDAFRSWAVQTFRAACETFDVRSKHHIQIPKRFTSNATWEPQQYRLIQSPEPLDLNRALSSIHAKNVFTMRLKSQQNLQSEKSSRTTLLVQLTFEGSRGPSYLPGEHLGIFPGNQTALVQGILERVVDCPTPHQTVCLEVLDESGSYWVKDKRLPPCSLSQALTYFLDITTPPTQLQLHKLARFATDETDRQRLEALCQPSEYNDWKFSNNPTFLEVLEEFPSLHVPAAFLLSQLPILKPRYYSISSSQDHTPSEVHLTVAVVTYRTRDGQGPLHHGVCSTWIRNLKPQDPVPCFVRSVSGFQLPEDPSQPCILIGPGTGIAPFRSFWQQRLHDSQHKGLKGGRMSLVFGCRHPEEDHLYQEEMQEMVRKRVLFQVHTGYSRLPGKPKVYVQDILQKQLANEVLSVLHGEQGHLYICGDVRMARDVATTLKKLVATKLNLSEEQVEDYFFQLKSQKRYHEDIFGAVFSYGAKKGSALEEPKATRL
# In short: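 Mouse RAW 264.7 macrophages were seeded at 50 000 cells/well and grown 24 h. They were pretreated with samples for 30 min, then stimulated with LPS at 5 μg/mL for 24 h. Nitrite in the supernatant was measured by Griess reagent, and inhibition was calculated against the vehicle control. IC50 came from dose–response curves, with cytotoxicity checked in parallel.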
# [2] = molecular target: T2, Nitric oxide synthase, inducible (Mus musculus) (UniProt P29477); test: Inhibition of iNOS in LPS-induced mouse RAW264.7 cells assessed as inhibition of […] up to 33.3 uM measured after 24 hrs; type: cell-based
# T2 sequence (whole entry): T1 sequence (P29477 whole entry)
# In short: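 RAW 264.7 macrophages seeded at 50 000 per well and grown 24 h. Compound added 30 min before LPS (5 μg/mL), then cells incubated a further 24 h. Nitrite in the supernatant measured with Griess reagent relative to vehicle control. Parthenolide served as positive control; cytotoxicity checked in parallel.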
# HL-60 [3] = test: Inhibition of PMA induced ROS generation in human HL60 cells assessed as inhibition of ROA mediated oxidation of DCFH at 100 uM; type: functional, cell-based
# In short: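 HL-60 cells (0.8 × 10⁶/mL) in RPMI-1640 with 10% FBS were pretreated 30 min with compound (0.4–100 μM). PMA (100 ng/mL) was then added for 30 min, followed by DCFH-DA (5 μg/mL) for 15 min. DCF fluorescence read at Ex 485 / Em 530 nm and compared with vehicle control. Trolox served as positive control.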
# [4] = Inhibition of Hedgehog signaling pathway in human HeLa cells assessed as inhibition of PMA induced luciferase at 100 uM treated 30 mins before induction; type: cell-based
# In short: (§1)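 Reporter assay in cells transfected with pathway luciferase plasmids. Cells plated at 0.015 × 10⁶ per well in 10% FBS, switched after 24 h to DMEM with 1% FBS, then transfected. 24 h after transfection, compound (final 40, 60, 80 or 100 μM) was added, followed 30 min later by inducer (IL-6, TGF-β, wnt3a or PMA). Luciferase was read 4 or 6 h after induction (6 h for Notch, Wnt, Hedgehog). Value is the IC50 or the lowest concentration giving maximal 50–60% inhibition; two independent experiments.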
# [5] = Inhibition of Wnt signaling pathway in human HeLa cells assessed as measured as lowest concentration required 50 to 60 % inhibition of Wnt3a induced luciferase treated 30 mins before induction; type: cell-based; in short: as §1
# [6] = Inhibition of Wnt signaling pathway in human HeLa cells assessed as inhibition of Wnt3a induced luciferase treated 30 mins before induction; type: cell-based; in short: as §1
# [7] = molecular target: Forkhead box protein O1 (Homo sapiens) (UniProt Q12778); test: Inhibition of FoxO signaling pathway in human HeLa cells assessed as inhibition of luciferase at 100 uM […]; type: cell-based
# [8] = Inhibition of Notch signaling pathway in human HeLa cells assessed as measured as lowest concentration required 50 to 60 % inhibition of PMA induced luciferase treated 30 mins before induction; type: cell-based; in short: as §1
# [9] = Inhibition of Notch signaling pathway in human HeLa cells assessed as inhibition of PMA induced luciferase treated 30 mins before induction; type: cell-based; in short: as §1
# [10] = Inhibition of Ets signaling pathway in human HeLa cells assessed as measured as lowest concentration required 50 to 60 % inhibition of PMA induced luciferase treated 30 mins before induction; type: cell-based; in short: as §1
# [11] = Inhibition of Ets signaling pathway in human HeLa cells assessed as inhibition of PMA induced luciferase treated 30 mins before induction; type: cell-based; in short: as §1
# [12] = molecular target: Myc proto-oncogene protein (Homo sapiens) (UniProt P01106); test: Inhibition of Myc signaling pathway in human HeLa cells assessed as measured as lowest concentration required 50 to 60 % inhibition of PMA induced luciferase treated 30 mins before induction; type: cell-based; in short: as §1
# [13] = Inhibition of E2F signaling pathway in human HeLa cells assessed as inhibition of PMA induced luciferase at 100 uM treated 30 mins before induction; type: cell-based; in short: as §1
# [14] = Inhibition of NFkappaB signaling pathway in human HeLa cells assessed as measured as lowest concentration required 50 to 60 % inhibition of PMA induced luciferase treated 30 mins before induction; type: cell-based; in short: as §1
# [15] = Inhibition of NFkappaB signaling pathway in human HeLa cells assessed as inhibition of PMA induced luciferase treated 30 mins before induction; type: cell-based; in short: as §1
# [16] = Inhibition of AP1 signaling pathway in human HeLa cells assessed as measured as lowest concentration required 50 to 60 % inhibition of PMA induced luciferase treated 30 mins before induction; type: cell-based; in short: as §1
# [17] = Inhibition of AP1 signaling pathway in human HeLa cells assessed as inhibition of PMA induced luciferase treated 30 mins before induction; type: cell-based; in short: as §1
# HeLa [18] = test: Inhibition of smad3/4 signaling pathway in human HeLa cells assessed as measured as lowest concentration required 50 to 60 % inhibition of TGF-beta induced luciferase treated 30 mins before induction; type: functional; in short: as §1
# HeLa [19] = test: Inhibition of smad3/4 signaling pathway in human HeLa cells assessed as inhibition of TGF-beta induced luciferase treated 30 mins before induction; type: functional, cell-based; in short: as §1
# HeLa [20] = test: Inhibition of Stat3 signaling pathway in human HeLa cells assessed as measured as lowest concentration required 50 to 60 % inhibition of IL-6 induced luciferase treated 30 mins before induction; type: functional; in short: as §1
# HeLa [21] = test: Inhibition of Stat3 signaling pathway in human HeLa cells assessed as inhibition of IL-6 induced luciferase treated 30 mins before induction; type: functional, cell-based; in short: as §1
# SK-OV-3 [22] = test: Cytotoxicity against human SKOV3 cells assessed as growth inhibition measured at 100 uM after 48 hrs by […] assay; type: functional, cell-based
# HL-60 [23] = test: Cytotoxicity against human HL60 cells assessed as growth inhibition measured after 48 hrs by XTT assay; type: functional, cell-based; settings: HL-60, 48 h
# KB = test: Cytotoxicity against human KB cells assessed as growth inhibition measured after 48 hrs by Neutral Red dye assay
# HeLa [24] = test: Cytotoxicity against human HeLa cells assessed as growth inhibition measured after 48 hrs by Neutral Red dye assay
# LLC-PK1 = test: Cytotoxicity against pig LLC-PK1 cells assessed as growth inhibition measured after 48 hrs by Neutral Red dye assay; settings: Sus scrofa, LLC-PK1, 48 h
# BT-549 = test: Cytotoxicity against human BT549 cells assessed as growth inhibition measured after 48 hrs by Neutral Red dye assay; settings: BT-549, 48 h
# SK-MEL = test: Cytotoxicity against human SK-MEL cells assessed as growth inhibition measured after 48 hrs by Neutral Red dye assay
# Vero = test: Cytotoxicity against african green monkey Vero cells assessed as growth inhibition measured after 48 hrs by Neutral Red dye assay; settings: Chlorocebus sabaeus
# SK-OV-3 [25] = test: Cytotoxicity against human SKOV3 cells assessed as growth inhibition measured after 48 hrs by Neutral Red dye assay; settings: SK-OV-3, 48 h
# Forkhead box protein O1 (Homo sapiens), sequence (Q12778 whole entry): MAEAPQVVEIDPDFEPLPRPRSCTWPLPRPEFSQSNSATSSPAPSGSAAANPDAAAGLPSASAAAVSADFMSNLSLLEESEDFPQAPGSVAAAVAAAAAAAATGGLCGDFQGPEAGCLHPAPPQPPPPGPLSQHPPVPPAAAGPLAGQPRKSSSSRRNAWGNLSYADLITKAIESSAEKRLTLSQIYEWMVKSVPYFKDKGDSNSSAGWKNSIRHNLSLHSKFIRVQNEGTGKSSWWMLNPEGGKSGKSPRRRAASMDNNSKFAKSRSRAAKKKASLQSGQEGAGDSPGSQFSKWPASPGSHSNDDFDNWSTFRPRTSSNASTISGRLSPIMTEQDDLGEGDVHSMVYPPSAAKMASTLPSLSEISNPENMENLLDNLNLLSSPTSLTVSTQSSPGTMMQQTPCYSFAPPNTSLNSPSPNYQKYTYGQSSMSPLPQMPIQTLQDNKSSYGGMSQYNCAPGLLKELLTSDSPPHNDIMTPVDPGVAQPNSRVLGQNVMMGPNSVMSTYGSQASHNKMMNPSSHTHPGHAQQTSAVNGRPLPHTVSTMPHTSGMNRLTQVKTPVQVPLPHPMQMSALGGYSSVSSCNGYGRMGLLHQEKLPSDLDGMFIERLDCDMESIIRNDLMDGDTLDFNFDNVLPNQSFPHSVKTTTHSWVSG
# Myc proto-oncogene protein (Homo sapiens), sequence (P01106 whole entry): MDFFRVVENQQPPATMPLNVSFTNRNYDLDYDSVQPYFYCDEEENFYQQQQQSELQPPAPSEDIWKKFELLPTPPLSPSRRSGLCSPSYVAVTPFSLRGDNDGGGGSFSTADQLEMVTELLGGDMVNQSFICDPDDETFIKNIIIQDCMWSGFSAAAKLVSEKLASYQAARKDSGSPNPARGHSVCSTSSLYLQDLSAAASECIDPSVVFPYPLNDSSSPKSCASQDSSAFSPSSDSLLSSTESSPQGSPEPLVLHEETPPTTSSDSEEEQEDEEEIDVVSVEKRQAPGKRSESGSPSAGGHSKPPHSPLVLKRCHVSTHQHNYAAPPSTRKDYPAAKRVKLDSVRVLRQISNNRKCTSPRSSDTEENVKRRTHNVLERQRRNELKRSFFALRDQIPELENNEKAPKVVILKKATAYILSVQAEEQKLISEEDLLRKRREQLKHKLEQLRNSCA
smiles,measurement,setting,value
C=C1C(=O)O[C@@H]2C3O[C@]3(C)CC/C=C(\C)CC[C@@H]12 (stereo partly specified),pIC50,[1],5.10
"COc1cc(/C=C\c2ccc(OC)c(OC)c2)cc(OC)c1 [(Z)-3,4,3',5'-TETRAMETHOXYSTILBENE]",inhibition,[2],inactive
same,inhibition,HL-60 [3],inactive
same,inhibition,[4],< 40%
same,MED,[5],50 µM
same,pIC50,[6],4.40
same,inhibition,[7],< 40%
same,MED,[8],40 µM
same,pIC50,[9],4.40
same,MED,[10],65 µM
same,pIC50,[11],4.40
same,MED,[12],65 µM
same,inhibition,[13],< 40%
same,MED,[14],80 µM
same,pIC50,[15],4.10
same,MED,[16],80 µM
same,pIC50,[17],4.10
same,MED,HeLa [18],55 µM
same,pIC50,HeLa [19],4.40
same,MED,HeLa [20],77 µM
same,pIC50,HeLa [21],4.30
same,growth inhibition (GI),SK-OV-3 [22],inactive
same,pIC50,HL-60 [23],5.37
same,pIC50,KB,5.37
same,pIC50,HeLa [24],5.44
same,pIC50,LLC-PK1,5.22
same,pIC50,BT-549,5.40
same,pIC50,SK-MEL,5.37
same,pIC50,Vero,< 4.48
COc1cccc2c1C(=O)c1c(O)c3c(c(O)c1C2=O)C[C@@](O)(C(=O)CO)C[C@@H]3O[C@H]1C[C@H](N)[C@H](O)[C@H](C)O1 [DOXORUBICIN],pIC50,KB,5.42
same,pIC50,HeLa [24],5.41
same,pIC50,LLC-PK1,5.80
same,pIC50,SK-OV-3 [25],5.59
same,pIC50,BT-549,5.43
same,pIC50,SK-MEL,5.82
same,pIC50,Vero,< 5.04
